Platelet DG rel = modulates dense granule release in human platelets. human platelet-rich plasma, SFLLRN dense granule ATP release, luminescence. inhibition, %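 (compounds screened at 7.5 µM in platelet-rich plasma)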. 300,000 tested, 0.22% active. AID 1663;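 active = mean replicate score, as percent of positive control, at or above 50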
SENP1 inh = inhibitors of human SENP1 SUMO protease catalytic domain | recombinant SENP1 catalytic domain, CyPet-SUMO1-YPet FRET cleavage | inhibition, % at 10 µM | 360,000 tested, 0.21% active | AID 624204;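 active = inhibition at least 30% at 10 µM, raw YFP signal under a set limit, fluorescence ratio 0.5 to 1.5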;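 also: 0% = enzyme with DMSO and 100% = no enzyme wells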
Target sequence (Q9P0U3 419-644 limits assumed): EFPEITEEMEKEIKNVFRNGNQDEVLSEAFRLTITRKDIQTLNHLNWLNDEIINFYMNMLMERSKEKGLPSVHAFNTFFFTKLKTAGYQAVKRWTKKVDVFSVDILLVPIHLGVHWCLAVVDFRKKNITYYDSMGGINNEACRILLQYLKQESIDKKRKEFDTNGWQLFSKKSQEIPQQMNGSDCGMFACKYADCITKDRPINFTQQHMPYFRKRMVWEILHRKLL
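Material: hSENP1 catalytic domain, recombinant; medium: Tris pH 8 with BME, BSA, NP40 and catalase; compound: single concentration of 10 µM compound, 0.5% DMSO final; technique: FRET read of cyan and yellow fluorescence; timing: 50 min enzyme reaction, room temperature, light-protected; reagent: SFCypet-SUMO1-SFYpet substrate at 25 nM; control set: no-enzyme low, enzyme-DMSO high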
SENP8 block-1 = SENP8 protease inhibition; Q96LD8; purified SENP8, Z-RLRGG-aminoluciferin cleavage, luminescence; inhibition, % at 10 µM; 330,000 tested, 1.2% active; AID 2540; in the data active = inhibition above about 50%
SENP7 inh = inhibitors of human SENP7 protease; recombinant SENP7, Z-RLRGG-aminoluciferin luminescence, 40 min; inhibition, % at 5 µM; 330,000 tested, 1.5% active; AID 434973;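 active = inhibition above about 50% at the single test dose, limit read from the data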;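 also: plate controls were DMSO with enzyme for no effect and no enzyme buffer wells for full effect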
SENP8 block-2 = blocks human SENP8 cleavage of Nedd8 substrate | Q96LD8 | recombinant SENP8, Nedd8 substrate fluorescence | inhibition, % at 20 µM | 360,000 tested, 0.64% active | AID 602440; in the data active = inhibition mostly above about 40%, no sharp cut-off; inactive = mostly below about 27%
SENP6 block = inhibitors of human SENP6 protease. Q9GZR1. Recombinant SENP6 catalytic domain, aminoluciferin luminescence. inhibition, % at 10 µM. 330,000 tested, 1.8% active;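 active = inhibition above about 50% at the single tested dose, limit read from the data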;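 also: plate controls were DMSO wells with enzyme for no effect and DMSO wells lacking enzyme for full effect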
SENP8 confirm = human SENP8 inhibition, confirmed. shares compounds with SENP7 inh. Recombinant SENP8, Z-RLRGG-aminoluciferin luminescence, 60 min. inhibition, % at 12.5 µM. 6,200 tested, 40% active;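 active = mean inhibition across replicates above about 50%, limit read from the data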
SENP6 conf = confirmation of human SENP6 protease inhibitors | 6,200 tested, 58% active | inhibition, % at 12.5 µM | recombinant SENP6, Z-RLRGG-aminoluciferin luminescence | AID 488915 | shares compounds with SENP7 inh
SENP7 conf = confirmation of human SENP7 protease inhibitors; inhibition, % at 12.5 µM; shares compounds with SENP7 inh; recombinant SENP7, Z-RLRGG-aminoluciferin luminescence, 40 min; 6,200 tested, 69% active
Casp3 SENP sel = selectivity test for SENP inhibitors: human caspase-3 inhibition | 6,200 tested, 60% active | shares compounds with SENP7 inh | purified caspase-3, Z-DEVD-aminoluciferin luminescence, 60 min | inhibition, % at 12.5 µM;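 active = mean inhibition above about 50%, limit read from the data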;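 also: plate controls were enzyme with DMSO for no effect and wells without caspase-3 for full effect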
Target sequence (P42574 28-227 limits assumed): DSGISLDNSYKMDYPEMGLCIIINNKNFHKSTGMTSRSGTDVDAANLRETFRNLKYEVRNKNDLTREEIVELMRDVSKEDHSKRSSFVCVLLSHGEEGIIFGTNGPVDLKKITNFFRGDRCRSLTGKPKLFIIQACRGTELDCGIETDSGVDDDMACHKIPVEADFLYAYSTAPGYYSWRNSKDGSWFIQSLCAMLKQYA
SENP luc ctr = counter-screen for SENP inhibitors: luminescence interference | inhibition, % at 12.5 µM | shares compounds with SENP7 inh | Pre-incubated SENP8/Z-RLRGG-aminoluciferin, luciferase luminescence interference | 6,200 tested, 39% active;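 active = mean inhibition above about 50% when retested at one dose, limit read from the data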;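 also: plate controls were DMSO wells with completed reaction for no effect and substrate without enzyme for full effect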
Numbers without * were called inactive; i = inactive; / = not tested or not shown. Only some compounds are listed: those with a hit (about 2.6% of all), similar ones and a draw of the others.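 The calls were made as follows, unless noted: active = mean inhibition above about 50% in the one-dose retest (limit read from the data); inactive = the rest.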

SMILES	Platelet DG rel	SENP1 inh	SENP8 block-1	SENP7 inh	SENP8 block-2	SENP6 block	SENP8 confirm	SENP6 conf	SENP7 conf	Casp3 SENP sel	SENP luc ctr
NC(=O)c1c(NC(=O)c2ccccc2)sc2c1CCc1ccccc1-2	-7	-4	-4	64*	-272	10	-26	-18	-6	-6	-9
Cn1cccc1C(=O)OCC(=O)Nc1ccc2c(c1)OCO2	-4	0	-2	-2	24	10	/	/	/	/	/
NC(=O)NC(=O)C(c1ccccc1)N1CCN(S(=O)(=O)c2ccc(Br)s2)CC1 (stereo not given)	/	3	-9	-2	0	-3	/	/	/	/	/
ClC(=C\c1ccccc1)/C=N/N1CCN(c2ccccn2)CC1	-8	2	-13	54*	8	26	5	6	17	31	5
CC(C)Cn1c(N)c(C(=O)CSc2ncn[nH]2)c(=O)n(C)c1=O	/	-1	/	/	4	/	/	/	/	/	/
Nc1c(-c2ccccc2)cnc2c(-c3ccccc3)cnn12	-1	-1	5	74*	i	43	8	19	50*	55*	2
C=C(C)COc1ccc(-c2ncncc2-c2ccccc2OC)c(O)c1	-1	-5	85*	-6	12	2	-2	6	2	0	1
COc1ccc(NC(=O)CSc2nc(C)c3c(c2C#N)CCCC3)cc1	2	0	-1	2	16	8	/	/	/	/	/
CC(C)(C)c1ccc(/C=C/C(=O)Nc2nncs2)cc1	27	2	28	79*	4	47	25	25	5	18	13
CN(c1ccccc1)S(=O)(=O)c1ccc(Cl)c(C(=O)NCc2ccccc2CN2CCCC2)c1	/	1	14	-1	10	-5	/	/	/	/	/
N#CCCN(NC(=O)OCc1ccccc1)C(=O)OCc1ccccc1	/	1	/	/	6	/	/	/	/	/	/
CO/N=C/c1ccc(N2CCOCC2)c([N+](=O)[O-])c1	3	4	-6	2	1	-6	/	/	/	/	/
O=C(O)c1cccc(Nc2ncnc3ccccc23)c1	3	0	59*	-3	-6	68*	70*	64*	85*	36	68*
O=C(NCCc1cccc(Cl)c1)c1cc2ccccc2oc1=O	10	0	-5	9	-110	-5	/	/	/	/	/
O=C(Nc1ccc(N2CCOCC2)cc1)c1nc2ccccc2s1	88*	7	75*	98*	37	95*	-23	12	26	17	45
CCOC(=O)C1=C(C)N[C@@]2(O)c3ccccc3C(=O)[C@@]12O	-6	-1	4	10	17	4	/	/	/	/	/
O=C(c1ccccc1)c1ccc(N2CCOCC2)cc1	/	0	/	/	-54	/	/	/	/	/	/
O=c1cc(-c2ccc3c(c2)OCO3)oc2ccccc12	0	-1	-4	77*	-334	-9	-3	-2	32	8	-4
CCc1cc(C(=O)NNC(=S)Nc2ccccc2C)cs1	-5	0	36	28	13	60*	33	30	19	14	38
O=C1NC(=Nc2ccccc2Cl)S/C1=C\c1cccc([N+](=O)[O-])c1O	3	58*	86*	9	48*	93*	90*	92*	79*	52*	81*
Cc1cc(C)nc(N2CCN(S(=O)(=O)c3ccc(F)cc3)CC2)n1	-6	-3	-7	-11	1	-12	/	/	/	/	/
Cc1csc(=NC(=O)c2ccccc2)n1C	2	0	-8	20	-39	28	/	/	/	/	/
CCN(C[C@H]1N[C@@](CC)(C(=O)OC)[C@H]2C(=O)N(C)C(=O)[C@@H]12)C(=O)COc1ccccc1	/	1	2	-4	3	24	/	/	/	/	/
COc1ccc(NC(=O)c2ccccc2)cc1	/	0	41	58*	15	51*	31	32	78*	79*	57*
COc1ccc([N+](=O)[O-])cc1NCc1c(F)cccc1F	/	6	/	/	19	/	/	/	/	/	/
SMILES	Platelet DG rel	SENP1 inh	SENP8 block-1	SENP7 inh	SENP8 block-2	SENP6 block	SENP8 confirm	SENP6 conf	SENP7 conf	Casp3 SENP sel	SENP luc ctr
N/C(=N\OC(=O)c1ccco1)c1cccc(Br)c1	1	3	52*	74*	19	78*	70*	68*	90*	76*	67*
CCCCc1nc2cc(C(=O)N3CCCC(COC)C3)ccc2o1 (stereo not given)	-3	2	-7	4	12	-3	/	/	/	/	/
O=C(Nc1ccc(N2CCCCC2)cc1)c1ccc(F)cc1F	32	4	77*	80*	7	88*	33	77*	88*	84*	14
CCOc1ccc(NC(=O)c2ccccc2O)cc1	14	1	36	38	5	64*	55*	49	78*	64*	63*
COc1ccc(CC(=O)NNS(=O)(=O)c2ccccc2[N+](=O)[O-])cc1	-5	2	-2	-4	12	14	/	/	/	/	/
COC(=O)c1ccc(NC(=O)Nc2ccccc2C)cc1	29	3	83*	92*	-1	91*	89*	89*	99*	89*	48
COC(=O)C1[C@H]2C(=O)N(Cc3cccs3)C[C@]23C=C[C@H]1O3 (stereo not given in full)	7	1	-1	0	9	-6	/	/	/	/	/
COc1ccc(/C=C/c2ccc3cccc(O)c3n2)cc1Br	5	2	20	63*	-52	44	-28	-17	-6	-2	-5
CCc1ccc(C(C(=O)NCc2ccccc2)N(C(=O)c2csnn2)C2CC2)cc1 (stereo not given)	-6	3	-2	6	7	0	/	/	/	/	/
CC(=O)N(c1ccccc1C)c1ccccc1C	/	2	/	/	8	/	/	/	/	/	/
COc1ccc(N2CCN(C(=O)c3ccccc3NS(=O)(=O)c3ccccc3)CC2)cc1	-8	2	5	11	13	-8	/	/	/	/	/
CCOc1ccc(C(=O)Nc2cccc(C)n2)cc1	30	3	80*	91*	19	87*	-9	83*	98*	94*	87*
